Experimental data taken from ChEMBL document CHEMBL1134340, “GnRH antagonists: a new generation of long acting analogues incorporating p-ureido-phenylalanines at positions 5 and 6” (J Med Chem, 2001).

Experiments:
[1] = target: T1, Gonadotropin-releasing hormone receptor (Homo sapiens, UniProt P30968); assay: Antagonism of human GnHR receptor, determined in a reporter gene assay in HEK293 cells; type: functional, cell-based
T1 sequence (P30968 whole entry): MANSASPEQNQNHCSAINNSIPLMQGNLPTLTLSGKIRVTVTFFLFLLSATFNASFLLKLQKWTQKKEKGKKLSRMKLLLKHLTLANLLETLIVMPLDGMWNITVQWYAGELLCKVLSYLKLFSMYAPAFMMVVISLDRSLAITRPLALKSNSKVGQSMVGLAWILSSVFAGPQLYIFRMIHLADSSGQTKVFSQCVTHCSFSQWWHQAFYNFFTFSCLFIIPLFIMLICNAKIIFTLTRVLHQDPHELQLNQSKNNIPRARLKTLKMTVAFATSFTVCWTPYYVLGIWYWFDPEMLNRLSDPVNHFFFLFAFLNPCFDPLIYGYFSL
Method in brief: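 HEK293 cells stably expressing cloned human GnRH receptor plus luciferase reporter under LH alpha subunit promoter, plated 24 h before assay. Compound in 1% DMSO added 10 min at 37 °C, then GnRH at 3 nM final; 5 h incubation, luciferase luminescence read. Six concentrations in duplicate; blank-subtracted cps as % of GnRH control; mean of two determinations.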

[2] = target: T1, Gonadotropin-releasing hormone receptor; assay: Competitive antagonism of GnRH-induced response in the reporter gene assay; type: functional; details: read-out: pA2 (converted)
Method in brief: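 Same HEK293 human GnRH receptor luciferase reporter cells. Seven-point GnRH curve (10 µM to 10 pM final) run in duplicate without or with four to five increasing compound concentrations (10 min preincubation, 37 °C), then 5 h and luminescence. GnRH EC50 at each level by four-parameter logistic fit, giving pA2; mean of two determinations in duplicate.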

IC50 [1]	Kb [2]	SMILES
7 nM	1.58 nM	CC(=O)NCc1ccc(C[C@@H](NC(=O)[C@H](Cc2ccc(NC(=O)[C@H]3CC(=O)NC(=O)N3)cc2)NC(=O)[C@H](CO)NC(=O)[C@@H](Cc2cccnc2)NC(=O)[C@@H](Cc2ccc(Cl)cc2)NC(=O)[C@@H](Cc2ccc3ccccc3c2)NC(C)=O)C(=O)N[C@@H](CC(C)C)C(=O)N[C@@H](CCCCNC(C)C)C(=O)N2CCC[C@H]2C(=O)N[C@H](C)C(N)=O)cc1
9.5 nM	1 nM	CC(=O)NCc1ccc(C[C@@H](NC(=O)[C@H](Cc2ccc(NC(=O)[C@@H]3CC(=O)NC(=O)N3)cc2)NC(=O)[C@H](CO)NC(=O)[C@@H](Cc2cccnc2)NC(=O)[C@@H](Cc2ccc(Cl)cc2)NC(=O)[C@@H](Cc2ccc3ccccc3c2)NC(C)=O)C(=O)N[C@@H](CC(C)C)C(=O)N[C@@H](CCCCNC(C)C)C(=O)N2CCC[C@H]2C(=O)N[C@H](C)C(N)=O)cc1
6.4 nM	0.631 nM	CC(=O)Nc1ccc(C[C@H](NC(=O)[C@H](CO)NC(=O)[C@@H](Cc2cccnc2)NC(=O)[C@@H](Cc2ccc(Cl)cc2)NC(=O)[C@@H](Cc2ccc3ccccc3c2)NC(C)=O)C(=O)N[C@H](Cc2ccc(CNC(N)=O)cc2)C(=O)N[C@@H](CC(C)C)C(=O)N[C@@H](CCCCNC(C)C)C(=O)N2CCC[C@H]2C(=O)N[C@H](C)C(N)=O)cc1
5.8 nM	0.794 nM	CC(=O)N[C@H](Cc1ccc2ccccc2c1)C(=O)N[C@H](Cc1ccc(Cl)cc1)C(=O)N[C@H](Cc1cccnc1)C(=O)N[C@@H](CO)C(=O)N[C@@H](Cc1ccc(NC(=O)[C@@H]2CC(=O)NC(=O)N2)cc1)C(=O)N[C@H](CCCNC(N)=O)C(=O)N[C@@H](CC(C)C)C(=O)N[C@@H](CCCCNC(C)C)C(=O)N1CCC[C@H]1C(=O)N[C@H](C)C(N)=O
2.8 nM	2 nM	CC(=O)N[C@H](Cc1ccc2ccccc2c1)C(=O)N[C@H](Cc1ccc(Cl)cc1)C(=O)N[C@H](Cc1cccnc1)C(=O)N[C@@H](CO)C(=O)N[C@@H](Cc1ccc(NC(=O)[C@@H]2CC(=O)NC(=O)N2)cc1)C(=O)N[C@H](Cc1cccnc1)C(=O)N[C@@H](CC(C)C)C(=O)N[C@@H](CCCCNC(C)C)C(=O)N1CCC[C@H]1C(=O)N[C@H](C)C(N)=O
8.8 nM	0.631 nM	CCNC(=O)[C@@H]1CCCN1C(=O)[C@H](CCCCNC(C)C)NC(=O)[C@H](CC(C)C)NC(=O)[C@@H](Cc1ccc(CNC(N)=O)cc1)NC(=O)[C@H](Cc1ccc(NC(=O)[C@@H]2CC(=O)NC(=O)N2)cc1)NC(=O)[C@H](CO)NC(=O)[C@@H](Cc1cccnc1)NC(=O)[C@@H](Cc1ccc(Cl)cc1)NC(=O)[C@@H](Cc1ccc2ccccc2c1)NC(C)=O
10.7 nM	–	CC(=O)Nc1ccc(C[C@@H](NC(=O)[C@H](Cc2ccc(NC(=O)c3cc(=O)[nH]c(=O)[nH]3)cc2)NC(=O)[C@H](CO)NC(=O)[C@@H](Cc2cccnc2)NC(=O)[C@@H](Cc2ccc(Cl)cc2)NC(=O)[C@@H](Cc2ccc3ccccc3c2)NC(C)=O)C(=O)N[C@@H](CC(C)C)C(=O)N[C@@H](CCCCNC(C)C)C(=O)N2CCC[C@H]2C(=O)N[C@H](C)C(N)=O)cc1
13 nM	–	CC(=O)N[C@H](Cc1ccc2ccccc2c1)C(=O)N[C@H](Cc1ccc(Cl)cc1)C(=O)N[C@H](Cc1cccnc1)C(=O)N[C@@H](CO)C(=O)N[C@@H](Cc1ccc(NC(=O)[C@@H]2CC(=O)NC(=O)N2)cc1)C(=O)N[C@H](Cc1ccc2ccccc2c1)C(=O)N[C@@H](CC(C)C)C(=O)N[C@@H](CCCCNC(C)C)C(=O)N1CCC[C@H]1C(=O)N[C@H](C)C(N)=O
7.7 nM	–	CC(=O)N[C@H](Cc1ccc2ccccc2c1)C(=O)N[C@H](Cc1ccc(Cl)cc1)C(=O)N[C@H](Cc1cccnc1)C(=O)N[C@@H](CO)C(=O)N[C@@H](Cc1ccc(NC(=O)[C@H]2CC(=O)NC(=O)N2)cc1)C(=O)N[C@H](Cc1ccc(CNC(N)=O)cc1)C(=O)N[C@@H](CC(C)C)C(=O)N[C@@H](CCCCNC(C)C)C(=O)N1CCC[C@H]1C(=O)N[C@H](C)C(N)=O
